Measurements reported in ChEMBL document CHEMBL5038579, “Structure-Guided Development of Potent Benzoylurea Inhibitors of BCL-XL and BCL-2” (J Med Chem, 2021).
The source made the active and inactive calls. No cut-off for these calls is given here.

Key:
[1] = Inhibition of GST tagged human BCL-XL deltaC25 using biotin-DLRPEIRIAQELRIZIGDEFNETYTRR as substrate […] measured after 4 hrs by AlphaSCREEN assay
[2] = Inhibition of GST tagged human/mouse chimeric MCL-1 using biotin-DLRPEIRIAQELRIZIGDEFNETYTRR as substrate incubated for 40 mins followed by substrate addition measured after 4 hrs by AlphaSCREEN assay
[3] = Inhibition of GST tagged human BCL-XL deltaC25 by surface plasmon resonance assay
[4] = Inhibition of human BCL-2 deltaC22 by surface plasmon resonance assay
How it was run: (§1)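 Biacore solution competition. Protein (10 nM) preincubated 2 h with compound (12.5−0.0001 μM, 10-step half-log series) in HEPES running buffer pH 7.4 with EDTA and 0.005% Tween 20. Injected over a CM5 chip carrying wild-type or inert mBIM BH3 peptide. IC₅₀ by nonlinear curve fit. GST tag removed from BCL-XL and MCL-1 before use.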

[5] = Inhibition of human BCL-W deltaC23 C29S/A128E mutant by surface plasmon resonance assay; how it was run: as §1
[6] = Inhibition of GST tagged human/mouse chimeric MCL-1 by surface plasmon resonance assay
[7] = Inhibition of mouse A1 deltaC20 P10K/C113S mutant by surface plasmon resonance assay; how it was run: as §1
MEF [8] = assay: Cytotoxicity against MCL deficient mouse embryonic fibroblast cells assessed as reduction in cell viability in presence of 1 % fetal calf serum measured after 24 hrs by propidium iodide staining based flow cytometric analysis; format: functional
How it was run: (§2)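 MEFs (WT, MCL-1−/−, MCL-1−/−/BAX−/−/BAK−/−) seeded at 1 × 10⁴ cells/well in FMA medium with 1% FCS, 24 h before dosing. Four-point dilutions: 0.168−0.00005 μM for ABT-737, 25−3.13 μM for others; final DMSO 0.2%, duplicate wells, 24 h. Cells stained with PI, flow cytometry on 1000 events. PI-negative fraction normalized to DMSO vehicle; EC₅₀ by nonlinear regression, mean ± SEM of three experiments.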

MEF [9] = assay: Cytotoxicity against MCL-1deficient MEF cells assessed as release of cytochrome c from mitochondria at 25 uM FACS analysis; format: functional
How it was run: (§3)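 MEFs at 1.5 × 10⁵ cells/well in FMA medium with 1% FCS, 3 h rest, then compounds for 18 h (final DMSO 0.25%) beside a vehicle control. Cells permeabilized with 0.025% digitonin on ice for 5 min, then fixed in 1% paraformaldehyde. Stained with anti-cytochrome c (1:100) and a PE secondary in saponin buffer. FL2 read on 10 000 events for % cells with low cytochrome c. Four experiments; multiple unpaired t test (Holm−Sidak, α = 0.01).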

MEF [10] = assay: Cytotoxicity against wild type MEF cells assessed as release of cytochrome c from mitochondria FACS analysis; format: functional, cell-based; details: Mus musculus; how it was run: as §3
MEF [11] = assay: Cytotoxicity against MCL-1/BAX/BAK deficient MEF cells assessed as release of cytochrome c from mitochondria by FACS analysis; format: functional, cell-based; details: Mus musculus; how it was run: as §3
MEF [12] = assay: Cytotoxicity against wild type mouse embryonic fibroblast cells assessed as reduction in cell viability in presence of 1 % fetal calf serum measured after 24 hrs propidium iodide staining based flow cytometric analysis; format: functional; how it was run: as §2
MEF [13] = assay: Cytotoxicity against MCL-1/BAX/BAK deficient mouse embryonic fibroblast cells assessed as reduction in cell viability in presence of 1 % fetal calf serum measured after 24 hrs propidium iodide staining based flow cytometric analysis; format: functional; how it was run: as §2
MEF [14] = assay: Cytotoxicity against mouse embryonic fibroblast cells assessed as reduction in cell viability in presence of 10 % fetal calf serum measured after 24 hrs propidium iodide staining based flow cytometric analysis; format: functional
COLO 205 = assay: Cytotoxicity against BCL-XL dependent human COLO205 cells assessed as reduction in cell viability measured after 48 hrs by CellTitre-Glo assay; format: functional, cell-based
How it was run: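 COLO205 cells (WT or BAK−/−/BAX−/−), kept in RPMI-1640 with 10% FCS, seeded at 3 × 10³ cells/well in medium with 10 or 1% FCS. Dosed one day later with six-point serial dilutions (0.0003−10 μM 1:8 for BH3 mimetics; 0.1−25 μM 1:3 for benzoylureas). Viability normalized to matched DMSO vehicle; EC₅₀ by curve fit.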

MEF [15] = assay: Cytotoxicity against MCL-1deficient MEF cells assessed as release of cytochrome c from mitochondria at 2.5 uM FACS analysis; format: functional, Mus musculus; how it was run: as §3

Row | SMILES | IC50 [1] [µM] | IC50 [2] [µM] | IC50 [3] [µM] | IC50 [4] [µM] | IC50 [5] [µM] | IC50 [6] [µM] | IC50 [7] [µM] | other results
1 | Cc1ccc(CN(C(=O)N[C@@H](CS(=O)(=O)CC23CC4CC(CC(C4)C2)C3)C(=O)O)C(=O)c2ccc(-c3ccccc3)cc2)cc1 | 0.19 | 6.1 | 0.42 | 9.4 | > 12.5 | > 12.5 | 6.8 | 
2 | Cc1ccc(CN(C(=O)N[C@@H](CSCc2ccccc2)C(=O)O)C(=O)c2ccc(-c3ccccc3)cc2)cc1 | 0.51 | 7.7 |  |  |  |  |  | 
3 | Cc1ccc(CN(C(=O)N[C@@H](CS(=O)(=O)CC2CCCCC2)C(=O)O)C(=O)c2ccc(-c3ccccc3)cc2)cc1 | 0.46 | 10 | 0.62 | > 12.5 | > 12.5 | > 12.5 | > 12.5 | 
4 | Cc1ccc(CN(C(=O)N[C@@H](CSCc2ccccc2)C(=O)O)C(=O)c2ccc(-c3cccc(-c4ccccc4-c4ccc(Cl)cc4)c3)cc2)cc1 | 0.24 | 1.5 |  |  |  |  |  | 
5 | CCCN(C(=O)N[C@@H](CSCc1ccccc1)C(=O)O)C(=O)c1ccc(-c2ccccc2)cc1 | 31 | 28 |  |  |  |  |  | EC50 (MEF [8]): > 25 µM; Activity (MEF [9]; Mus musculus): inactive; Activity (MEF [10]): inactive; Activity (MEF [11]): inactive
6 | Cc1ccc(CN(C(=O)N[C@@H](CS(=O)(=O)Cc2ccccc2)C(=O)O)C(=O)c2ccc(-c3ccccc3)cc2)cc1 | 0.59 | 11.6 | 1.8 | > 12.5 | > 12.5 | > 12.5 | > 12.5 | 
7 | Cc1ccc(CN(C(=O)N[C@@H](CSCc2ccccc2)C(=O)O)C(=O)c2ccc3c(c2)CCN(Cc2ccccc2-c2ccc(Cl)cc2)C3)cc1 | 0.21 | 2 | 0.24 | 0.152 | 10 | > 12.5 | 4.6 | 
8 | Cc1ccc(CN(C(=O)N[C@@H](CS(=O)(=O)CC2CCCCC2)C(=O)O)C(=O)c2ccc3c(c2)CCN(Cc2ccccc2-c2ccc(Cl)cc2)C3)cc1 | 0.04 | 1.8 | 0.041 | 0.018 | 6.8 | > 12.5 | 4.6 | EC50 (MEF [8]): 19.2 µM; Activity (MEF [12]): inactive; Activity (MEF [13]): inactive; Activity (MEF [14]): inactive; Activity (COLO 205): inactive; Activity (MEF [9]): 30%; Activity (MEF [10]): inactive; Activity (MEF [11]): inactive
9 | COC(=O)[C@H](CSCc1ccccc1)NC(=O)N(Cc1ccc(C)cc1)C(=O)c1ccc(-c2ccccc2)cc1 | > 100 | > 100 |  |  |  |  |  | 
10 | Cc1ccc(CN(C(=O)N[C@@H](COCc2ccccc2)C(=O)O)C(=O)c2ccc(-c3ccccc3)cc2)cc1 | 0.38 | 11.8 |  |  |  |  |  | 
11 | Cc1ccc(CN(C(=O)N[C@@H](CCCc2ccccc2)C(=O)O)C(=O)c2ccc(-c3ccccc3)cc2)cc1 | 1.09 | 8 |  |  |  |  |  | 
12 | Cc1ccc(CN(C(=O)NCCSCc2ccccc2)C(=O)c2ccc(-c3ccccc3)cc2)cc1 | > 100 | > 100 |  |  |  |  |  | 
13 | CN(C)CC[C@H](CSc1ccccc1)Nc1ccc(S(=O)(=O)NC(=O)c2ccc(N3CCN(Cc4ccccc4-c4ccc(Cl)cc4)CC3)cc2)cc1[N+](=O)[O-] [ABT 737] | 0.004 | 40 | < 0.00025 | < 0.00025 | 0.012 | > 12.5 |  | EC50 (MEF [8]): 0.013 µM; Activity (MEF [12]): inactive; Activity (MEF [13]): inactive; Activity (MEF [15]): >90%
14 | Cc1ccc(CN(C(=O)N[C@@H](CS(=O)(=O)CC23CC4CC(CC(C4)C2)C3)C(=O)O)C(=O)c2ccc3c(c2)CCN(Cc2ccccc2-c2ccc(Cl)cc2)C3)cc1 | 0.04 | 1.8 | 0.044 | 0.107 | > 12.5 | > 12.5 | 5.9 | 
15 | CSC[C@H](NC(=O)N(Cc1ccc(C)cc1)C(=O)c1ccc(-c2ccccc2)cc1)C(=O)O | 13.1 | 44 |  |  |  |  |  | 
16 | Cc1ccc(CN(C(=O)N[C@@H](CS(=O)(=O)Cc2ccccc2)C(=O)O)C(=O)c2ccc3c(c2)CCN(Cc2ccccc2-c2ccc(Cl)cc2)C3)cc1 | 0.17 | 5.3 | 0.133 | 0.066 | > 12.5 | > 12.5 | > 12.5 | 
